*1 amine or outer side, *2 acyl side, *3 side chain or, on linkers, in order; H or OH if unused. Where a SMILES comes first, the peptide text is derived from it. Bridges are numbered along the chain shown (N, C = ends). Roman numbers before positions name the chains, in order. [ ]: non-standard residue; d: D form. Actinocin(9to1) = Cc1c2oc3c(C)ccc(C(=O)[*:1])c3nc-2c(C(=O)[*:2])c(N)c1=O; NMeV = CN[C@H](C(=O)O)C(C)C; Sar = CNCC(=O)O
Assays:
[1] = In vitro cytotoxicity of Act D; format: cell-based; conditions: human, Caco-2 cells
Method in brief: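 Caco-2 cells were seeded at 1×10^4 cells/well in DMEM with 10% FBS and cultured for 24 h. They were then exposed for 5 h to the test compound at 1, 2, 3.2 and 6 µM in HBSS. WST-8 was added for 1 h and absorbance read at 450 nm. Viability is expressed as a percentage of untreated cells; mean ± SD, n=6.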

[2] = Parallel artificial membrane permeability assay; format: in vitro ADME; conditions: PAMPA, pH 6.8
Method in brief: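 PAMPA: donor wells held test formulation diluted in PBS pH 6.8 to 200 µg/mL drug equivalent; receiver wells held PBS pH 6.8. Plates were incubated 5 h at room temperature. Donor and receiver concentrations were measured by HPLC at 254 nm (C18; water pH 3.5/acetonitrile 80:20, 1 mL/min). Effective permeability was calculated with filter area 0.288 cm2, donor volume 0.2 mL and receiver volume 0.3 mL, using equilibrium concentration.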

[3] = In vitro permeability across a Caco-2 cell monolayer; format: in vitro ADME; conditions: human
[4] = In vivo pharmacokinetic study in rats; conditions: Sprague-Dawley, rat, plasma, 25 mg/kg
Method in brief: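 Male Sprague-Dawley rats (6–7 weeks, 200–250 g) received the test formulation orally in water at 25 mg/kg drug equivalent. The IV reference was 5 mg/kg aqueous drug by tail vein. Retro-orbital blood was taken into heparin plus 3.8% sodium citrate, spun at 2,500×g for 15 min at 4 °C, and plasma stored at −70 °C. Plasma was assayed by LC/MS (C18, ESI positive, m/z 428; DAMPA internal standard). Non-compartmental analysis; n=4, mean ± SD.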

Row | Papp at 5 h, 200 µg/mL [2] [×10⁻⁶ cm/s] | Papp at 5 h, 100 µg/mL [3] [×10⁻⁶ cm/s] | bioavailability ([4]; oral) [%] | AUC(0-inf) ([4]; po) [ng·h/mL] | AUC(0-t) ([4]; po) [ng·h/mL] | Cmax ([4]; po) [ng/mL] | Tmax ([4]; po) [min] | half-life ([4]; po) [min] | Compound | viability at 5 h, 3.2 µM [1] [%]
1 | – | – | – | – | – | – | – | – | Cc1c2oc3c(C)ccc(C(=O)N[C@@H]4C(=O)N[C@H](C(C)C)C(=O)N5CCC[C@H]5C(=O)N(C)CC(=O)N(C)[C@@H](C(C)C)C(=O)O[C@@H]4C)c3nc-2c(C(=O)N[C@@H]2C(=O)N[C@H](C(C)C)C(=O)N3CCC[C@H]3C(=O)N(C)CC(=O)N(C)[C@@H](C(C)C)C(=O)O[C@@H]2C)c(N)c1=O [Act D, actinomycin D] (I: T[dV]P[Sar][NMeV] / II: T[dV]P[Sar][NMeV]; ester I:1-I:C, II:1-II:C; linker I:N-II:N via Actinocin(9to1)) | 105 ± 6.81
2 | 0.29 ± 0.08 | 1.78 ± 0.118 | 5.02 ± 0.57 | 2770 ± 210 | 2350 ± 270 | 1280 ± 170 | 37.8 ± 15 | 150 ± 27 | Nc1nc2[nH]cc(CCc3ccc(C(=O)N[C@@H](CCC(=O)O)C(=O)O)cc3)c2c(=O)[nH]1 [PMX, N-[4-[2-(2-amino-3,4-dihydro-4-oxo-7H-pyrrolo[2,3-d]pyrimidin-5-yl)-ethyl]-benzoyl]-L-glutamic acid] | –

Reference: article PMC6690926 (International Journal of Nanomedicine, 2019)
